Results from different studies.
Compare with care: the assays were run in different laboratories.
Read-out: cell growth or viability

| SMILES | cell line | test | setting | IC50 |
| --- | --- | --- | --- | --- |
| O=C1/C(=C/c2cc(O)c(O)c(O)c2)Oc2ccccc21 | HEK-293T | ATP luminescence | 24 h | 23 mg/L |
| O=CC[C@@H](O)[C@H](O)[C@H](O)CO | A-431 | MTT | 3 h | > 6000 µM |
| O=C(Nc1cccc(CO)c1)c1c[nH]c2ccc(Cl)cc12 | SK-N-BE(2)-C | MTT |  | 14 µM |
| COc1cc([C@@H]2c3cc4c(cc3[C@@H](O[C@@H]3O[C@@H]5CO[C@@H](C)O[C@H]5[C@H](O)[C@H]3O)[C@H]3COC(=O)[C@H]23)OCO4)cc(OC)c1O | CCD-18Co | MTS | 24 h | 48.4 µM |
| COc1cc([C@@H]2c3cc4c(cc3[C@@H](O[C@@H]3O[C@@H]5CO[C@@H](C)O[C@H]5[C@H](O)[C@H]3O)[C@H]3COC(=O)[C@H]23)OCO4)cc(OC)c1O | CCD-18Co | MTS | 72 h | 42.2 µM |
| COc1cc2nccc(Oc3ccc(NC(=O)C4(C(=O)Nc5ccc(F)cc5)CC4)cc3)c2cc1OC | human Myoblast |  | 72 h | 0.14 µM |
| N[C@@H](CC(=O)N1CCN(C(c2ccc(F)cc2)c2ccc(F)cc2)CC1)C(=O)N1Cc2ccccc2C1 | TF-1 | ATP luminescence | 48 h | 28.8 µM |
| COc1cccc(Oc2ccccc2NC(=O)[C@H](C)NC(=O)c2cccc3ccccc23)c1 | SK-N-AS |  |  | 1.5 µM |
| COc1ccc(C[C]2([Ti+2][C]3(Cc4ccc(OC)cc4)C=CC=C3)C=CC=C2)cc1.[Cl-].[Cl-] | HEK-293T | XTT | 72 h | > 200 µM |
| Cc1ccc2nc(-c3ccccc3O)[nH]c2c1 | HepG2 | MTT | 48 h | 26.1 µM |
| O=C(c1cc(O)c(O)c(O)c1)c1cc2cc(-c3ccc(CO)cc3)ccc2o1 | HEK-293T | ATP luminescence | 72 h | 1 mg/L |
| C=CCNC1=C2C[C@@H](C)C[C@H](OC)[C@H](O)[C@@H](C)/C=C(\C)[C@H](OC(N)=O)[C@@H](OC)/C=C\C=C(/C)C(=O)NC(=CC1=O)C2=O | A-431 | MTT |  | 0.067 µM |
| CC(C)C[C@H](NC(=O)[C@H](Cc1ccccc1)NC(=O)c1cnccn1)B(O)O | M-07e | ATP luminescence |  | 0.0053 µM |
| COc1cccc(Oc2ccccc2NC(=O)CNC(=O)c2cccc3ccccc23)c1 | SK-N-AS |  |  | 0.125 µM |
| CCCCNS(=O)(=O)c1ccc(-c2ccc3oc(C(=O)c4cc(O)c(O)c(O)c4)cc3c2)cc1 | HEK-293T | ATP luminescence | 24 h | 15 mg/L |
| COc1cc(N2CCC(N3CCN(C)CC3)CC2)ccc1Nc1ncc(Cl)c(Nc2ccccc2S(=O)(=O)C(C)C)n1 | human Myoblast |  | 72 h | 0.45 µM |

| SMILES | cell line | test | setting | IC50 |
| --- | --- | --- | --- | --- |
| Clc1ccc(-c2nc3ccccc3[nH]2)cc1Cl | HepG2 | MTT | 48 h | 7.45 µM |
| [Cl-].[Cl-].[Ti+4].c1cc[cH-]c1.c1cc[cH-]c1 | HEK-293T | XTT | 72 h | > 200 µM |
| COc1cc(-c2ncn(/C=C\C(=O)OC(C)C)n2)cc(C(F)(F)F)c1 | SKNO-1 |  | 72 h | 0.058 µM |
| COC(=O)CN=c1scc(-c2ccccc2)n1-c1ccccc1[N+](=O)[O-] | PANC-03-27 | MTT | 72 h | 25.5 µM |
| COc1ccc(Oc2ccccc2NC(=O)CNC(=O)c2cccc3ccccc23)cc1 | SK-N-AS |  |  | 0.091 µM |
| COC(=O)CN=c1scc(-c2ccccc2)n1-c1ccccc1C | PANC-03-27 | MTT | 72 h | > 100 µM |
| COc1cc(Nc2nccc(-c3cnn4nc(OC)ccc34)n2)cc(C(F)(F)F)c1 | M-07e | ATP luminescence |  | 0.11 µM |
| Cc1cc(NC(=O)c2cccc3cc(-c4cccc5[nH]nc(N)c45)ccc23)ccc1F | D283 | CCK-8 | 72 h | > 20 µM |
| O=C(CNC(=O)c1cccc2ccccc12)Nc1ccccc1Oc1cccc(O)c1 | SK-N-AS |  |  | 0.192 µM |
| COC(=O)CN=c1scc(-c2ccccc2)n1-c1ccc(Cl)cc1 | PANC-03-27 | MTT | 72 h | 22.1 µM |
| O=C(NCc1ccc(CO)cc1)c1c[nH]c2ccc(Cl)cc12 | SK-N-BE(2)-C | MTT |  | 17 µM |
| Cc1cnc(NC2CCOCC2)nc1-n1cnc(C(=O)NC(CN)c2cc(F)cc(Cl)c2)c1 (stereo not shown) | KM-H2 | MTS |  | 2.6 µM |
| Cc1[nH]c(/C=C2\C(=O)Nc3ccc(S(=O)(=O)N(C)c4cccc(Cl)c4)cc32)c(C)c1C(=O)N1CCN(C)CC1 | human Myoblast |  | 72 h | 3.85 µM |
| COC(=O)CN=c1scc(-c2ccccc2)n1-c1ccc(C)cc1 | PANC-03-27 | MTT | 72 h | 10.8 µM |
| CC1=CC(C)(C)N(Cc2ccccc2)c2ccc(O)cc21 | Huh-7 | MTT | 72 h | 16 µM |
